The list is not random: actives were taken first. Their share in the collection is about 5.9%.
Cav3 T inh = human Cav3.2 channel inhibition, primary screen; O95180; Cav3.2-expressing cells, Fluo-4 calcium fluorescence FDSS; hits give low values; B-score at 10 µM; 100,000 compounds, 4% hits; AID 449739;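 active = single-dose well whose peak fluorescence ratio is a statistical outlier from its plate by either plate-standardised score or position-corrected B-score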
Target sequence (O95180 whole entry, looked up): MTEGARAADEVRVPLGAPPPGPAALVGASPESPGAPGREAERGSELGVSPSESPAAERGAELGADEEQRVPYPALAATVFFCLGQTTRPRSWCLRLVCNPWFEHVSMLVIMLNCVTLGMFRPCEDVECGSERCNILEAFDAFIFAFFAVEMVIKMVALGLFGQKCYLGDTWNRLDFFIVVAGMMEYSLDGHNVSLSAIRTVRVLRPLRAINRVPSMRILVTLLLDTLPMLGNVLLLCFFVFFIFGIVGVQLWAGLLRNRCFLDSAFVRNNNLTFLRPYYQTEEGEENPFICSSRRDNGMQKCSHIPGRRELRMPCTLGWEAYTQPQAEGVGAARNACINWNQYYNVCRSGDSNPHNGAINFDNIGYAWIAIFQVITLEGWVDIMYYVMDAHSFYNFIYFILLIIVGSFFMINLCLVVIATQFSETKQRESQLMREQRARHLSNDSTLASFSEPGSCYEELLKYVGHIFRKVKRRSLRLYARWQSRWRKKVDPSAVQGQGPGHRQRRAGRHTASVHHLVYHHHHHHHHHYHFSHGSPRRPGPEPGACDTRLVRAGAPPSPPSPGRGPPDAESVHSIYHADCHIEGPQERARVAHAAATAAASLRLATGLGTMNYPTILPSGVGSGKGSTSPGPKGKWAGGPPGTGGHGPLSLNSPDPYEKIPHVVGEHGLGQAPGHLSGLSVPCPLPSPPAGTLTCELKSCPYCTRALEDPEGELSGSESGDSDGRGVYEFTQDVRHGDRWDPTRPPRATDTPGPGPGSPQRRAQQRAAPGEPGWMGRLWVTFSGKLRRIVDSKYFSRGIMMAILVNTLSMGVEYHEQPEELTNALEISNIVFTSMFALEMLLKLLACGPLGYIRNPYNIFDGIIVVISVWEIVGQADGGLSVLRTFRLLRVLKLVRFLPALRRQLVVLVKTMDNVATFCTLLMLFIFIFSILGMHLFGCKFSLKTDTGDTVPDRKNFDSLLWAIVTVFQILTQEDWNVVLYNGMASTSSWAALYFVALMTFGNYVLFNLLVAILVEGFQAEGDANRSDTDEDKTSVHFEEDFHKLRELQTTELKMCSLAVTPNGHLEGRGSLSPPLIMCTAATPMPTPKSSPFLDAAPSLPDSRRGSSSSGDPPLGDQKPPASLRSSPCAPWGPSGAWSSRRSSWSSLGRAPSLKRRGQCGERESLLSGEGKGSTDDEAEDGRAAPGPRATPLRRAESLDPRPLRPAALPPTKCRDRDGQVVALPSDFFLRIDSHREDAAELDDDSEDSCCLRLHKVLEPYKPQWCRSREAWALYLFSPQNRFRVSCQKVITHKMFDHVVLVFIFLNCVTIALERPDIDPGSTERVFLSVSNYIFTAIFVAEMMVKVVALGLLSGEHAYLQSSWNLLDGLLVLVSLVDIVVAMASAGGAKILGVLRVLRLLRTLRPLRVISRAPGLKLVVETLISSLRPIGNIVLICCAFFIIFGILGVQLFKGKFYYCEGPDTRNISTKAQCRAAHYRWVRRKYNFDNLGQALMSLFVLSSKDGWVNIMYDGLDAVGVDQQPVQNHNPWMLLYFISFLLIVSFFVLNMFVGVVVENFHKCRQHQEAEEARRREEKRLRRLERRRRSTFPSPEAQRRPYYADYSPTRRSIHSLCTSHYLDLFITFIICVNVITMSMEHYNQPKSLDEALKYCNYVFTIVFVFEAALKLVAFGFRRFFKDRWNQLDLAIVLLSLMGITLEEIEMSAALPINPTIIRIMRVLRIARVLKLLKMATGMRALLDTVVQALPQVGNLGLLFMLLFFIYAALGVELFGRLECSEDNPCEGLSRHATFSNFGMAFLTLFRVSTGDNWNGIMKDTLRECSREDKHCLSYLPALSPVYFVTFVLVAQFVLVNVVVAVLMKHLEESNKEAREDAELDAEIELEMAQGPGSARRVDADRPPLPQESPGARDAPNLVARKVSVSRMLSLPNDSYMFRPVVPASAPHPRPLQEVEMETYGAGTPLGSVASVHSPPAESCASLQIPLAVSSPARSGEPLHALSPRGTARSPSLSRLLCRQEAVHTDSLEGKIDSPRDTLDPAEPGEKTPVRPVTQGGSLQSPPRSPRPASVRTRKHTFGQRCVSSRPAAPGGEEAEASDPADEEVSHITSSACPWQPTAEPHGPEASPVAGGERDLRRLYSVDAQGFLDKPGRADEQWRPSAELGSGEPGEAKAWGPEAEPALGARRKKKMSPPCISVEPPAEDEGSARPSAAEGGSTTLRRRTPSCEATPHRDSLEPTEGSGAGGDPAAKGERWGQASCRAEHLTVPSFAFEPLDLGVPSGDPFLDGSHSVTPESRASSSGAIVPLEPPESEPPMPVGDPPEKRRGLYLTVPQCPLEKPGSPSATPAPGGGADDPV
PTK2B oligo ant = blocks oligomerization of human Pyk2 in cells; Q14289; Q293 cells, Pyk2 FERM NanoBiT luminescence; hits give low values; z-score (the deposit names both 25 µM and 10 µM); 99,000 compounds, 0.83% hits; AID 1347419;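 active = Z-score of -3 or lower, scaled per plate to the spread of control and sample wells; inactive = z-score above -3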;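 also: negative z-score means lost luminescence so less FERM oligomerization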
Phagocytosis inh = macrophage phagocytosis inhibition; 110,000 compounds, 0.07% hits; inhibition, % at 5 µM; AID 1029; J774A.1 macrophage IgG-bead phagocytosis, imaging;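 active = inhibition above the mean of the plate negative controls plus 5 SD, cut at about 13% in these data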;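 also: phagocytic index as fraction of beads internalized from green versus red external bead signal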
Measles CPE = protection of cells from measles virus | 140,000 compounds, 1.5% hits | AID 841 | Measles virus-infected cells, CPE protection, absorbance | protection (pct of control), % at 4 µM; in the data active = protection mostly above about 24%, no sharp cut-off; inactive = mostly below about 26%
hDAT+cocaine = human DAT dopamine uptake with cocaine, either direction | Q01959 | LLC-PK1 hDAT cells, [14C]-dopamine uptake with cocaine IC80; actives deviate in either direction | B-score at 10 µM | 110,000 compounds, 1.3% hits | AID 449768;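 active = Z score or B-score, a plate-position-corrected score, falls beyond the plate's 99.7% confidence bounds, in either direction; inactive = both scores lie inside the 99.7% bounds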
Rev-RRE block = inhibitors of HIV-1 Rev-RRE RNA interaction; Rev peptide-RRE RNA binding, FRET; inhibition, % at 8 µM; 97,000 compounds, 0.79% hits;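 active = inhibition above the screen-wide mean plus 3 SD, cut at about 35% in these data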
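Probe or stimulus: fluorescein-Rev peptide as binding partner; assay system: Cy5-tagged RRE RNA duplex with fluorescein-tagged Rev peptide; timing: 5 min compound–RNA preincubation, then 15 min with peptide, 25 °C; medium: HEPES pH 7.5 buffer with KCl, MgCl2, NaCl and EDTA; signal: fluorescein-to-Cy5 FRET, 480 nm excitation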
Large screens that a line does not name were inactive; [ ] = dose if it differs, or a comment.

CSc1cccc(NC(=O)C(C)Sc2ccc(C)cc2)c1 (stereo not given)	none (no result: Cav3 T inh)
COCCn1nnnc1C(c1ccc(OC)cc1OC)N1CCN(c2ccccc2F)CC1 (stereo not given)	PTK2B oligo ant -4.4
CCn1c(CNC(=O)COc2ccc(C(C)C)cc2)nnc1SCC(=O)Nc1ccccc1	Cav3 T inh -4
O=C(OCC(=O)c1ccccc1Cl)c1cnccn1	none (no result: Cav3 T inh, PTK2B oligo ant, hDAT+cocaine, Rev-RRE block)
Nc1nnc(SCC(=O)OCc2ccccc2)s1	none (no result: Cav3 T inh, PTK2B oligo ant, hDAT+cocaine, Rev-RRE block)
O=c1c2cnn(-c3ccccc3)c2nc(-c2cccs2)n1-c1cccc(Cl)c1	none (no result: Cav3 T inh, PTK2B oligo ant, hDAT+cocaine, Rev-RRE block)
CC1=C(C)CC(C(=O)c2ccccc2)C(C(=O)O)C1 (stereo not given)	Measles CPE 48 (no result: Phagocytosis inh)
CC(C)(C)c1ccc(CN2C3=NCCCN3c3ccccc32)cc1	Cav3 T inh -6.3 (no result: Phagocytosis inh)
COc1ccccc1Oc1c(C)oc2c(CN3CCN(CCO)CC3)c(O)ccc2c1=O	none (no result: Cav3 T inh, PTK2B oligo ant, hDAT+cocaine)
CCC1=NN2C(=N)/C(=C/c3c(C)nn(-c4ccccc4)c3Cl)C(=O)N=C2S1	Measles CPE 71 (no result: Cav3 T inh, PTK2B oligo ant, hDAT+cocaine, Rev-RRE block)
CC1(C)CC[C@]2(C(=O)O)CC[C@]3(C)C(=CC[C@@H]4[C@@]5(C)CC[C@H](O)C(C)(C)[C@@H]5CC[C@]43C)[C@@H]2C1	none (no result: PTK2B oligo ant, Phagocytosis inh, Measles CPE, Rev-RRE block)
CCCCN1C(=O)/C(=C/C=C2\N(C)c3ccccc3C2(C)C)SC1=S	Cav3 T inh -4.66, Rev-RRE block 140.3[fluorescence artefact?] (no result: PTK2B oligo ant)
C#CCOCCOCCOCCNc1nc(N2CCN(C(=O)C([C@@H](C)CC)n3cc(C(N)COC(=O)C(F)(F)F)nn3)CC2)nc(N2CCN(C(=O)C([C@@H](C)CC)n3cc(C(N)CC(C)C)nn3)CC2)n1 (stereo not given in full)	none (no result: PTK2B oligo ant, Phagocytosis inh, Measles CPE, Rev-RRE block)
COc1ccccc1-n1cnnc1SC(C)C(=O)Nc1cccc([N+](=O)[O-])c1 (stereo not given)	none (no result: Cav3 T inh, PTK2B oligo ant, hDAT+cocaine, Rev-RRE block)
COC(=O)c1c(NC(=O)COC(=O)CNC(=O)C2CCCCC2)sc(C)c1C	none (no result: Cav3 T inh, PTK2B oligo ant, hDAT+cocaine, Rev-RRE block)
COc1cc(NC(=O)COC(=O)C2CC2)c(C)cc1[N+](=O)[O-]	none (no result: Cav3 T inh, PTK2B oligo ant, hDAT+cocaine, Rev-RRE block)
Cn1c(N)c(C(=O)CNC2CCCCC2)c(=O)n(C)c1=O	none (no result: PTK2B oligo ant, Phagocytosis inh, Measles CPE, Rev-RRE block)
COc1ccc(C2NC(=S)N(c3ccccc3)C(C)=C2C(=O)Nc2ccccc2)cc1 (stereo not given)	none
COc1cc2[nH]c(=O)n(CCCCCC(=O)NCCc3c[nH]c4ccccc34)c(=O)c2cc1OC	none
Clc1ccc(SCc2cn3ccsc3n2)cc1	Measles CPE 57
COc1ccc(C)cc1-n1nnnc1SCc1csc(C)n1	hDAT+cocaine -8.3
O=C(Cn1nnc(-c2cccs2)n1)N1c2ccccc2Sc2ccc(C(F)(F)F)cc21	Cav3 T inh -5.4 (no result: Phagocytosis inh)
CCOCCCNC(=S)NCCNc1nc2ccc(C)cc2cc1C#N	Measles CPE 55 (no result: Cav3 T inh, PTK2B oligo ant, hDAT+cocaine, Rev-RRE block)
c1ccc(CSc2nnnn2-c2cccc3ccccc23)nc1	none
Cc1ccc(C(=O)NNC(=O)CSc2nnc(-c3ccccc3)n2Cc2ccccc2)cc1	none (no result: Cav3 T inh, PTK2B oligo ant, hDAT+cocaine, Rev-RRE block)
COC(=O)c1c(NC(=O)CSc2nc3ccccc3c(=O)n2Cc2ccco2)sc(C)c1C	none (no result: Cav3 T inh, PTK2B oligo ant, hDAT+cocaine, Rev-RRE block)
CC(=O)NCC(=O)OCC(=O)c1ccc(C)c(C)c1	none
O=C(Nc1cccc2nsnc12)C1CC(=O)N(c2ccccc2)C1 (stereo not given)	none
CC(C)(C)n1nc2c(c1NC(=O)c1ccc(Br)cc1)CS(=O)C2 (stereo not given)	none (no result: Cav3 T inh, PTK2B oligo ant)
COC(=O)c1ccc2c(c1)S(=O)(=O)NC(=NCc1ccco1)S2	Measles CPE 85
Cc1c(NC(=O)CSc2nnc3c4ccccc4n(CCc4ccccc4)c3n2)c(=O)n(-c2ccccc2)n1C	Measles CPE 36.6 (no result: Phagocytosis inh)
COc1ccc(S(=O)(=O)N(C)C)cc1NS(=O)(=O)c1ccc(F)c(F)c1F	none (no result: Cav3 T inh, PTK2B oligo ant, hDAT+cocaine, Rev-RRE block)
CN1CCN(C(=O)c2ccc3c(c2)N(Cc2ccc(Cl)cc2)C(=O)c2ccccc2S3=O)CC1 (stereo not given)	none (no result: PTK2B oligo ant, Rev-RRE block)
CC(C)(C)OC(=O)NCCc1nnc(SCc2c(Cl)cccc2Cl)o1	none
Cc1nc(N)sc1-c1csc(Nc2ccc(Cl)cn2)n1	hDAT+cocaine 4.46 (no result: Phagocytosis inh)
CCc1nc(NCc2ccc3c(c2)OCO3)c2oc3ccccc3c2n1	Cav3 T inh -3.7
CC(=O)Nc1ccc(Sc2ncnc3scc(-c4ccccc4)c23)cc1	none (no result: Cav3 T inh, PTK2B oligo ant, hDAT+cocaine, Rev-RRE block)
CCCOc1ccc(CC(CC(=O)O)(C(=O)O)C(=O)O)cc1	Measles CPE 46
Cc1nc(Nc2ccc3c(c2)OCCO3)c2oc3ccccc3c2n1	none
CCCC(=O)N(CCN(C(=O)CCC)c1ccccc1)c1ccccc1	Cav3 T inh -4.1 (no result: Phagocytosis inh)
N#CC(c1nc2ccccc2nc1N1CCCC1)S(=O)(=O)c1ccccc1 (stereo not given)	Rev-RRE block 81.9[fluorescence artefact?] (no result: Phagocytosis inh)
O=C(NC1CCCC1)C(c1ccccn1)N(C(=O)c1csnn1)C1CCCCC1 (stereo not given)	none (no result: Phagocytosis inh)
O=c1[nH]c(Nc2ccccc2)cc2cc(Br)ccc12	none (no result: PTK2B oligo ant, Phagocytosis inh, Measles CPE, Rev-RRE block)
O=C(OCC#CCSc1nnc(-c2ccccc2)o1)c1cccs1	none
CC(CCc1ccccc1)NC(=O)CN1CCN(Cc2ccc(Cl)cc2)C1=O (stereo not given)	Cav3 T inh -8.2 (no result: PTK2B oligo ant)
CCCCOC(=O)CSc1nnc(N)s1	hDAT+cocaine -2.4
Cc1[nH]c(=O)[nH]c(=O)c1CSc1nnc([C@@H](NC(=O)OC(C)(C)C)C(C)C)o1	none
CCOC(=O)C1=C(N)OC2=C(C(=O)CC(C)(C)C2)C1C1CCCCC1 (stereo not given)	Cav3 T inh -9.01
Cc1cc(C(=O)N/N=C/c2cccn2C)no1	Measles CPE 43 (no result: Cav3 T inh, PTK2B oligo ant, hDAT+cocaine, Rev-RRE block)
O=C(CCC(=O)N1CCN(S(=O)(=O)c2ccc(Cl)cc2)CC1)Nc1cccc(Br)c1	none (no result: Cav3 T inh, PTK2B oligo ant, hDAT+cocaine, Rev-RRE block)
COc1cc(NC(=O)c2ccc3c(c2)OCO3)ccc1NC(=O)c1ccco1	none (no result: Phagocytosis inh)
CC(NC(=O)c1cccs1)c1nnc(SCc2ccc(Cl)cc2Cl)n1C (stereo not given)	none (no result: Cav3 T inh, PTK2B oligo ant, Phagocytosis inh, hDAT+cocaine, Rev-RRE block)

From PubChem BioAssay
